From publication PMC3899497 (Clinical Pharmacokinetics, 2013)
Read-outs that look alike come from different tables or passages of the source. Each block holds one compound with its values, some of them ahead of it.

Tests used:
[1] = format: in vivo, human; conditions: for AUC(0-inf) / AUC(0-t) / Vd/F / half-life: human, po; for Plasma concentration at 6 h after clopidogrel administration: most subjects, LLOQ 0.25 ng/mL
[2] = cited from earlier work
[3] = tested on: ADP-induced platelet aggregation; experiment: ADP-induced whole-blood platelet aggregation, Multiplate impedance aggregometer; format: in vivo, human
Outline: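 Caucasian patients from central Poland undergoing coronary or peripheral interventions received the test drug orally, fasting, 75 mg daily for 7 days beforehand. Blood was drawn 2–3 h post-dose into hirudin tubes, diluted 1:1 with 0.9 % NaCl, and stirred 3 min at 37 °C. ADP was added at 6.4 μmol/L, and impedance was recorded for 6 min. Aggregation was expressed as AUC (AU·min).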

[4] = cited from earlier work; remark: listed apart in the source
[5] = patients, oral clopidogrel 75 mg for 7 days, plasma
[6] = patients, oral clopidogrel 75 mg, plasma
[7] = patients, single oral clopidogrel 300 mg loading dose, plasma
[8] = patients, single oral clopidogrel 300 mg, plasma
[9] = clopidogrel 75 mg maintenance dose, 6.4 μmol/L ADP
[10] = clopidogrel 75 mg, single subject
[11] = clopidogrel 75 mg, diabetes mellitus no (n = 19)
[12] = clopidogrel 75 mg, diabetes mellitus yes (n = 11)
[13] = clopidogrel 75 mg, proton-pump inhibitors no (n = 15)
[14] = clopidogrel 75 mg, proton-pump inhibitors yes (n = 13)
[15] = healthy volunteers, clopidogrel 75 mg, ref 10

SMILES: O=C(O)[C@H](c1ccccc1Cl)N1CCc2sccc2C1 [CLPM]
C max in plasma relative to that of the parent drug ([1]; patients, clopidogrel 75 and 300 mg): thousand-fold greater | C max (mean ± SD) [1, 5]: 2,516 ± 1,754 ng/mL | AUCt (mean ± SD) [1, 6]: 11,077 ± 7,768 ng·h/mL | AUC∞ (mean ± SD) [1, 6]: 12,383 ± 8,552 ng·h/mL | t max (mean ± SD) [1, 6]: 1.37 ± 0.74 h | C max (mean ± SD) [1, 7]: 8,464 ± 3,772 ng/mL | AUCt (mean ± SD) [1, 8]: 32,979 ± 12,321 ng·h/mL | AUC∞ (mean ± SD) [1, 8]: 37,249 ± 13,861 ng·h/mL | t max (mean ± SD) [1, 8]: 1.61 ± 1.21 h

SMILES: COC(=O)[C@H](c1ccccc1Cl)N1CCC(S)/C(=C\C(=O)O)C1 (some centres unmarked) [CTM]
C max ([2]; healthy control subjects, clopidogrel 600 mg): 14.5 ng/mL | Concentrations in plasma ([2]; method not distinguishing H3 and H4 isomers): > 20 ng/mL | C max ([2]; patients with a history of stent thrombosis, clopidogrel 600 mg): 3.2 ng/mL

SMILES: COC(=O)[C@H](c1ccccc1Cl)N1CCc2sccc2C1 [Clopidogrel, (+)-S clopidogrel bisulfate, reference compound]
AUC(0-inf) ([1]; plasma, 75 mg): 6.29 ± 4.11 ng·h/mL | AUC(0-t) ([1]; plasma, 75 mg): 5.07 ± 3.8 ng·h/mL | Vd/F ([1]; plasma, 75 mg): 39200 ± 33500 L | half-life ([1]; plasma, 75 mg): 1.71 ± 1.28 h | AUC(0-inf) ([1]; plasma, 300 mg): 21.8 ± 13.3 ng·h/mL | AUC(0-t) ([1]; plasma, 300 mg): 20.8 ± 13.3 ng·h/mL | Vd/F ([1]; plasma, 300 mg): 45500 ± 19200 L | half-life ([1]; plasma, 300 mg): 1.99 ± 0.44 h | CL/F (mean ± SD) ([1]; patients, oral clopidogrel 75 mg): 18.96 ± 15.89 ×10^3 L/h | C max (mean ± SD) [1, 5]: 2.04 ± 2.0 ng/mL | CL/F (mean ± SD) ([1]; patients, single oral clopidogrel 300 mg): 16.98 ± 10.41 ×10^3 L/h | C max (mean ± SD) [1, 7]: 4.51 ± 3.42 ng/mL | t max (mean ± SD) [1, 8]: 1.17 ± 0.76 h | Platelet aggregation, mean ± SD [3, 9]: 166 ± 146 AU·min | Platelet aggregation, median [3, 9]: 141 AU·min | Number of patients characterized as non-responders (AUC >468 AU·min) ([3]; clopidogrel 75 mg, 38 patients): two | Number of patients with low platelet aggregation (AUC <100 AU·min) ([3]; clopidogrel 75 mg, 38 patients): 14 patients | Platelet aggregation (AUC), one patient with high H4 concentrations ([3]; clopidogrel 75 mg, single patient later excluded from the correlation): 637 AU·min | Platelet aggregation, one subject with low H4 concentrations [3, 10]: 747 AU·min | C max ([2]; Argentinean subjects, clopidogrel 75 mg): 0.9 ng/mL | C max ([2]; Egyptian healthy volunteers, clopidogrel 75 mg): 4.4 ng/mL | C max ([2]; US healthy volunteers, fasted state, clopidogrel 75 mg): 1.5 ng/mL | C max ([2]; US healthy volunteers, fed state, clopidogrel 75 mg): 2.5 ng/mL | Fraction of the absorbed drug transformed by carboxyl esterases into CLPM [4]: Up to 85%

Continued, in another order:

AUCt (mean ± SD) [1, 11]: 6.71 ± 4.47 ng·h/mL | C max (mean ± SD) [1, 11]: 4.90 ± 4.02 ng/mL | AUCt (mean ± SD) [1, 12]: 7.88 ± 9.33 ng·h/mL | C max (mean ± SD) [1, 12]: 5.96 ± 7.69 ng/mL | AUCt (mean ± SD) [1, 13]: 7.03 ± 5.52 ng·h/mL | C max (mean ± SD) [1, 13]: 5.00 ± 4.93 ng/mL | AUCt (mean ± SD) [1, 14]: 7.76 ± 8.16 ng·h/mL | C max (mean ± SD) [1, 14]: 5.94 ± 6.63 ng/mL | Plasma concentration at 6 h after clopidogrel administration [1]: below the limit of quantification | C max (mean ± SD) [1, 5]: 5.29 ± 5.54 ng/mL | AUCt (mean ± SD) [1, 6]: 7.37 ± 6.71 ng·h/mL | AUC∞ (mean ± SD) [1, 6]: 7.96 ± 6.85 ng·h/mL | t max (mean ± SD) [1, 6]: 1.08 ± 0.62 h | t ½ (mean ± SD) [1, 6]: 0.78 ± 0.78 h | C max (mean ± SD) [1, 7]: 8.47 ± 1.69 ng/mL | AUCt (mean ± SD) [1, 8]: 11.24 ± 8.31 ng·h/mL | AUC∞ (mean ± SD) [1, 8]: 11.70 ± 8.33 ng·h/mL | t max (mean ± SD) [1, 8]: 0.83 ± 0.29 h | t ½ (mean ± SD) [1, 8]: 0.72 ± 0.18 h
SMILES: COC(=O)[C@H](c1ccccc1Cl)N1CC[C@H](S)/C(=C\C(=O)O)C1 [H3]
C max [2, 15]: 17.8 ng/mL

Exposure to H4 relative to exposure to the H3 isomer ([1]; after clopidogrel 300 mg (n = 3)): two times greater | AUCt (mean ± SD) [1, 11]: 10.46 ± 9.78 ng·h/mL | C max (mean ± SD) [1, 11]: 6.61 ± 6.30 ng/mL | AUCt (mean ± SD) [1, 12]: 11.69 ± 9.63 ng·h/mL | C max (mean ± SD) [1, 12]: 8.04 ± 6.55 ng/mL | AUCt (mean ± SD) [1, 13]: 9.69 ± 9.81 ng·h/mL | C max (mean ± SD) [1, 13]: 5.92 ± 4.53 ng/mL | AUCt (mean ± SD) [1, 14]: 13.10 ± 9.82 ng·h/mL | C max (mean ± SD) [1, 14]: 9.04 ± 8.07 ng/mL | C max, one patient with high platelet aggregation (637 AU·min) ([1]; clopidogrel 75 mg, single patient): 23.3 ng/mL | C max, one subject with high platelet aggregation (747 AU·min) [1, 10]: 2.5 ng/mL | Plasma concentration at 6 h after clopidogrel administration [1]: below the limit of quantification | C max (mean ± SD) [1, 5]: 7.13 ± 6.32 ng/mL | AUCt (mean ± SD) [1, 6]: 11.30 ± 9.58 ng·h/mL | AUC∞ (mean ± SD) [1, 6]: 11.97 ± 9.75 ng·h/mL | t max (mean ± SD) [1, 6]: 1.04 ± 0.53 h | t ½ (mean ± SD) [1, 6]: 0.90 ± 0.86 h | C max (mean ± SD) [1, 7]: 17.92 ± 20.38 ng/mL | AUCt (mean ± SD) [1, 8]: 25.04 ± 27.41 ng·h/mL | AUC∞ (mean ± SD) [1, 8]: 25.69 ± 27.54 ng·h/mL | t max (mean ± SD) [1, 8]: 0.83 ± 0.29 h | t ½ (mean ± SD) [1, 8]: 0.84 ± 0.20 h
SMILES: COC(=O)[C@H](c1ccccc1Cl)N1CCC(S)/C(=C\C(=O)O)C1 (some centres unmarked) [H4]
C max [2, 15]: 16.4 ng/mL | C max ([2]; healthy volunteers, clopidogrel 75 mg, ref 32): 11 ng/mL
